Experimental data from ChEMBL document CHEMBL1125793 (J Med Chem, 1991).

Key:
[1] = molecular target: T1, Angiotensin II receptor (Rattus norvegicus) (UniProt P29089+P25095+P35351); assay: Inhibitory activity against Angiotensin II receptor, from rat adrenal gland at a concentration of 10 uM; assay type: tissue-based
How it was run: (§1)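 Displacement of 125I-Ang II ([…]) from rat adrenal membrane fraction, with test agent at a single 10 μM. Buffer was Tris-HCl, NaCl, 5 mM DTT and BSA; incubation 30 min at 22–25 °C in duplicate.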

[2] = molecular target: T2, Angiotensin II receptor (Rattus norvegicus, UniProt P29089+P25095+P35351); assay: Binding affinity for rat brain Angiotensin II receptor
T2 sequence (P29089 whole entry): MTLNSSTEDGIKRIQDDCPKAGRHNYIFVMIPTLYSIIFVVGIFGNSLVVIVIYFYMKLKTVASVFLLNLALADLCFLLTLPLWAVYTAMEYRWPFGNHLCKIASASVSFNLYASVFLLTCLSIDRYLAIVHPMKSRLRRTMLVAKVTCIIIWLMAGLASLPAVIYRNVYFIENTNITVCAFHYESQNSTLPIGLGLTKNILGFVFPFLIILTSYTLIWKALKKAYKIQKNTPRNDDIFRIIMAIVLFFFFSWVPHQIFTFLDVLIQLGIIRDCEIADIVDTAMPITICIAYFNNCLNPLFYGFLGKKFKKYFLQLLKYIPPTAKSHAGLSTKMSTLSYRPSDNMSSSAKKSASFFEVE
T2 sequence (P25095 whole entry): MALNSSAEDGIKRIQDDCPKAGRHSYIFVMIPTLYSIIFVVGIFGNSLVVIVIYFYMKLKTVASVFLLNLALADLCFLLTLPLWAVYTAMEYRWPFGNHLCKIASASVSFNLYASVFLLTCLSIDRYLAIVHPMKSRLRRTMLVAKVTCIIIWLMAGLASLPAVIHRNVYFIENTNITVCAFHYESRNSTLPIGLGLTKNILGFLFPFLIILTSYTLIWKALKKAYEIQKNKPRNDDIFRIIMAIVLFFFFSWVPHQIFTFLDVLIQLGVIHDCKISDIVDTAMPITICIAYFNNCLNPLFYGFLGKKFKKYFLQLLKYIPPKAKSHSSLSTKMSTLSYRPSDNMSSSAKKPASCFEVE
T2 sequence (P35351 whole entry): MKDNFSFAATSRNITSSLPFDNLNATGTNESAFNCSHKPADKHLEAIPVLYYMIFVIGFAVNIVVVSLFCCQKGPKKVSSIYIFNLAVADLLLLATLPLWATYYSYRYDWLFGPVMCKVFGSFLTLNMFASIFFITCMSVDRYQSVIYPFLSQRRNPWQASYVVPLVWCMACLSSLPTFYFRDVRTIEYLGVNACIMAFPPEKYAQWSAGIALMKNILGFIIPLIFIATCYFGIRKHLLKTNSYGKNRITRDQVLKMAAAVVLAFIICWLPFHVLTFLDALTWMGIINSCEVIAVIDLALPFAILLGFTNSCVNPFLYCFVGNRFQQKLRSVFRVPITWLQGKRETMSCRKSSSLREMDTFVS

[3] = molecular target: T2, Angiotensin II receptor; assay: Binding affinity against Angiotensin II receptor, from rat adrenal gland; assay type: tissue-based
[4] = molecular target: T1, Angiotensin II receptor (Rattus norvegicus); assay: Inhibitory activity against angiotensin II receptor at a concentration of 10 uM in rat; how it was run: as §1

SMILES | inhibition [1] [%] | IC50 [2] [nM] | IC50 [3] [nM] | inhibition [4] [%]
CC(=O)N1Cc2ncn(Cc3ccccc3)c2CC1C(=O)O (configuration not stated) | 4 |  |  | 
O=C(O)C1Cc2c(ncn2Cc2ccccc2)CN1C(=O)C(c1ccc(Cl)cc1)c1ccc(Cl)cc1 (configuration not stated) |  | 8200 | 6800 | 
O=C(O)[C@@H]1Cc2c(ncn2CCC23CC4CC(CC(C4)C2)C3)CN1C(=O)C(c1ccccc1)c1ccccc1 |  | 170 | 130 | 
O=C(O)C1Cc2ncn(Cc3ccccc3)c2CN1C(=O)Nc1ccccc1 (configuration not stated) | 24 |  |  | 
NC(=O)C1Cc2c(ncn2Cc2ccccc2)CN1C(=O)Nc1ccccc1 (configuration not stated) | 14 |  |  | 

Now from value to compound:

inhibition [1] [%] | IC50 [2] [nM] | IC50 [3] [nM] | inhibition [4] [%] | SMILES
 | 1600 | 150 |  | Cc1cccc(Cn2cnc3c2C[C@@H](C(=O)O)N(C(=O)C(c2ccccc2)c2ccccc2)C3)c1
 |  |  | 27 | COc1ccc(Cn2cnc3c2C[C@@H](C(=O)O)N(C(=O)C2c4ccccc4-c4ccccc42)C3)cc1C
 | 800 | 190 |  | O=C(O)[C@@H]1Cc2c(ncn2Cc2ccc(C(F)(F)F)cc2)CN1C(=O)C(c1ccccc1)c1ccccc1
 | 3800 | 440 |  | O=C(O)C1Cc2c(ncn2Cc2ccccc2)CN1C(=O)C(c1ccccc1)c1ccccc1 (stereo in doubt; 18a)
12 |  |  |  | O=C(O)C1Cc2c(ncn2Cc2ccccc2)CN1C(=O)c1ccccc1 (configuration not stated)
 | 210 | 34 |  | Cc1cc(Cn2cnc3c2C[C@@H](C(=O)O)N(C(=O)C(c2ccccc2)c2ccccc2)C3)ccc1N(C)C
